Source: ChEMBL document CHEMBL4428023, “1,4-Dihydropyridines Active on the SIRT1/AMPK Pathway Ameliorate Skin Repair and Mitochondrial Function and Exhibit Inhibition of Proliferation in Cancer Cells” (J Med Chem, 2016)
The source made the active and inactive calls. The calls are words filed in the database; no cut-off is given here.

Experiments:
[1] = molecular target: T1, NAD-dependent protein deacetylase sirtuin-1 (Homo sapiens) (UniProt Q96EB6); test: Activation of full-length GST-tagged recombinant human SIRT1 assessed as enzyme activity obtained without subtraction of intrinsic fluorescence using p53-based untagged peptide as substrate at 50 uM after 30 mins by SIRTainty assay
T1 sequence (whole entry): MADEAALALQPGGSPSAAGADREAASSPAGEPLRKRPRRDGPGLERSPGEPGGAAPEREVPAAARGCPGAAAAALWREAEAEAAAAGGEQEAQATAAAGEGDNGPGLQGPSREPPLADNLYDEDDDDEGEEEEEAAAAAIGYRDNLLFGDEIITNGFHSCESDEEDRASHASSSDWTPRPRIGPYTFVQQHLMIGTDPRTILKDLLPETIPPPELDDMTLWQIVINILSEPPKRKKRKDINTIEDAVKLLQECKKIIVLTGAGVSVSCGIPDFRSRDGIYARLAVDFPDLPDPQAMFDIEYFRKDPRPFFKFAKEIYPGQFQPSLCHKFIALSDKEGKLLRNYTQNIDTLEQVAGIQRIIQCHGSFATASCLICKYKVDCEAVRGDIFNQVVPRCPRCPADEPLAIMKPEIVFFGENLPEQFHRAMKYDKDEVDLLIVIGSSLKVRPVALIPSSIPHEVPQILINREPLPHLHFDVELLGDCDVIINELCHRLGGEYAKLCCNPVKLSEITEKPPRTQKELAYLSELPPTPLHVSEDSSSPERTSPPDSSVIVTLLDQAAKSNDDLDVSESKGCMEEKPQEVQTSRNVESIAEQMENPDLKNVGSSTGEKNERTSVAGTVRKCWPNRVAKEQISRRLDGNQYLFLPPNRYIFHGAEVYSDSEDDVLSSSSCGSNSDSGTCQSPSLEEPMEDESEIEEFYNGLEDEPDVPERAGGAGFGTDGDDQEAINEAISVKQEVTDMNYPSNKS

[2] = molecular target: T1, NAD-dependent protein deacetylase sirtuin-1 (Homo sapiens); test: Activation of full-length GST-tagged recombinant human SIRT1 assessed as enzyme activity obtained with subtraction of intrinsic fluorescence using p53-based untagged peptide as substrate at 50 uM after 30 mins by SIRTainty assay
[3] = molecular target: 3',5'-cyclic-AMP phosphodiesterase 4D (Homo sapiens) (UniProt Q08499); test: Inhibition of recombinant human PDE4D assessed as phosphate release using cAMP as substrate at 50 uM after 60 mins by malachite green assay
Sequence of 3',5'-cyclic-AMP phosphodiesterase 4D (Homo sapiens) (Q08499 whole entry): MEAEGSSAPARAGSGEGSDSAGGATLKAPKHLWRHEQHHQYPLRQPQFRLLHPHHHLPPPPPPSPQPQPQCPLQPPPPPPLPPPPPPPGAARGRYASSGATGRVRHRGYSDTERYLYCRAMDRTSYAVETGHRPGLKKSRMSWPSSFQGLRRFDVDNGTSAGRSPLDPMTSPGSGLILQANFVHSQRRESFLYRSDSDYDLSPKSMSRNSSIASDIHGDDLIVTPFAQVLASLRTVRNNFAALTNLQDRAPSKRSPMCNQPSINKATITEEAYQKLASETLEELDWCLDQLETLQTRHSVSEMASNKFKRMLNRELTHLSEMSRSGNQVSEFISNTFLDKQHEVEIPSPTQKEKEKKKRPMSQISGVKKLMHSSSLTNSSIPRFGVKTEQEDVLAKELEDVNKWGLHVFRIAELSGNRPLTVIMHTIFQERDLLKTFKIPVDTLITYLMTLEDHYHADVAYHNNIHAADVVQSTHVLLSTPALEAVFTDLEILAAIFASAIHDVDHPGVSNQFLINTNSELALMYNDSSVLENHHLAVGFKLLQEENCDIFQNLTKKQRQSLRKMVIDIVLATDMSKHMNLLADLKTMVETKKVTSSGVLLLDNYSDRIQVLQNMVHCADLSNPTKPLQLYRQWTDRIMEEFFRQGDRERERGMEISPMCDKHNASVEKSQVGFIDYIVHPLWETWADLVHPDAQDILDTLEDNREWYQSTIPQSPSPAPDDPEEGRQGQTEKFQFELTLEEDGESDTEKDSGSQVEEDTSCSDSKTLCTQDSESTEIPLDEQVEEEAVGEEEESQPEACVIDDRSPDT
How it was run: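 Recombinant human PDE4D (20 mU) in 10 mM Tris-HCl pH 7.4 with cAMP substrate. Compounds at 50 µM in DMSO; rolipram 10 µM as positive control. Incubated 60 min at 37 °C, then phosphate release measured by malachite green absorbance at 620 nm. Mean of three determinations.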

HaCaT = test: Activation of AMPK/SIRT1 in human HaCaT cells assessed as nitric oxide production at 1 uM incubated for 1 hr by DAF-2D staining-based fluorescence assay; assay type: cell-based
How it was run: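 HaCaT keratinocytes grown in DMEM with 10% FBS and antibiotics. Cells treated 1 h (single-point 1 µM; dose-response at 5, 25, 50 µM). 5 µM DAF-2D added to complete medium. Cells then washed in PBS, trypsinized and analysed by flow cytometry for DAF fluorescence (ex 485/em 538 nm). Read-out is % DAF-positive cells relative to DMSO control.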

[4] = molecular target: T1, NAD-dependent protein deacetylase sirtuin-1 (Homo sapiens); test: Activation of SIRT1 in […] at 1 uM by fluorimetric assay; assay type: cell-free; settings: HaCaT, TDE = time-dependent effect
[5] = molecular target: T1, NAD-dependent protein deacetylase sirtuin-1 (Homo sapiens); test: Activation of SIRT1 in human HaCaT cells assessed as H4K16 deacetylation at 1 uM after 1 hr by Western blotting method; assay type: cell-based
How it was run: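 HaCaT cells treated 1 h at 1 µM, DMSO as solvent control. Cells lysed in Laemmli buffer and immunoblotted for acetyl-H4K16 (1:1000), with total histone H4 as loading control. Bands quantified by densitometry. At least three independent experiments.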

SMILES	Activity [1] [%]	Activity [2] [%]	further results
O=C(O)C1=CN(Cc2ccccc2)C=C(C(=O)O)C1c1cc2ccccc2s1	38	7	–
NC(=O)C1=CN(Cc2ccccc2)C=C(C(N)=O)C1c1ccc2ccccc2c1	128	67	–
CCOC(=O)C1=CN(C(=O)c2ccccc2)C=C(C(=O)OCC)C1c1ccccc1Cl	184	143	–
N#CC1=CN(Cc2ccccc2)C=C(C#N)C1c1ccccc1	193	152	–
O=C(O)C1=CN(Cc2ccccc2)C=C(C(=O)O)C1c1nccs1	174	132	–
O=C(O)C1=CN(Cc2ccccc2)C=C(C(=O)O)C1c1cncs1	172	128	–
CCOC(=O)C1=CN(C(=O)c2cnc3ccccc3n2)C=C(C(=O)OCC)C1c1ccccc1	206	165	–
CCOC(=O)C1=CN(C(=O)c2ccccc2)C=C(C(=O)OCC)C1c1ccc(C)cc1	144	103	–
O=C(O)C1=CN(Cc2ccccc2)C=C(C(=O)O)C1c1cnc2ccccc2c1	209	167	–
O=C(O)C1=CN(Cc2ccccc2)C=C(C(=O)O)C1c1ccc(-c2ccccc2)cc1	285	285	inhibition [3]: inactive
NC(=O)C1=CN(Cc2ccccc2)C=C(C(N)=O)C1c1cc2ccccc2s1	127	37	–
CCOC(=O)C1=CN(S(=O)(=O)c2ccccc2)C=C(C(=O)OCC)C1c1ccccc1	169	130	–
CCOC(=O)C1=CN(Cc2ccccc2)C=C(C(=O)OCC)C1c1cnc2ccccc2c1	324	283	Activity (HaCaT): Active
CCOC(=O)C1=CN(Cc2ccccc2)C=C(C(=O)OCC)C1c1ccc2ccccc2c1	282	100	–
CCOC(=O)C1=CN(C(=O)c2ccccc2)C=C(C(=O)OCC)C1c1cccc(Cl)c1	163	127	–
CCOC(=O)C1=CN(Cc2ccccc2)C=C(C(=O)OCC)C1c1cccc2ccccc12	187	–	–
O=C(Nc1ccccc1-c1cn2c(CN3CCNCC3)csc2n1)c1cnc2ccccc2n1	209	–	–
NC(=O)C1=CN(Cc2ccccc2)C=C(C(N)=O)C1c1cncs1	194	165	–
CCOC(=O)C1=CN(C(=O)c2ccccc2)C=C(C(=O)OCC)C1c1cccc(C)c1	186	140	–
CCOC(=O)C1=CN(Cc2ccccc2)C=C(C(=O)OCC)C1c1ccc(-c2ccccc2)cc1	61	61	–
NC(=O)C1=CN(Cc2ccccc2)C=C(C(N)=O)C1c1cnc2ccccc2c1	197	147	–
CCOC(=O)C1=CN(C(=O)c2ccccc2)C=C(C(=O)OCC)C1c1ccc(OC)cc1	173	131	–
CCOC(=O)C1=CN(C(=O)c2ccccc2)C=C(C(=O)OCC)C1c1ccccc1C	183	140	–
CCOC(=O)C1=CN(Cc2ccccc2)C=C(C(=O)OCC)C1c1cncs1	221	133	–
NC(=O)C1=CN(Cc2ccccc2)C=C(C(N)=O)C1c1cccs1	55	49	–
CC1=C(C(=O)O)C(c2ccccc2)C(C(=O)O)=C(C)N1Cc1ccccc1	103	102	–

SMILES	Activity [1] [%]	Activity [2] [%]	further results
CCOC(=O)C1=CN(C(=O)c2ccc3ccccc3c2)C=C(C(=O)OCC)C1c1ccccc1	235	207	inhibition [3]: inactive
NC(=O)C1=CN(Cc2ccccc2)C=C(C(N)=O)C1c1cccc2ccccc12	145	–	–
NC(=O)C1=CN(Cc2ccccc2)C=C(C(N)=O)C1c1ccsc1	218	97	–
CCOC(=O)C1=CN(Cc2ccccc2)C=C(C(=O)OCC)C1c1nccs1	300	282	Activity (HaCaT): Active
CCOC(=O)C1=CN(Cc2ccccc2)C=C(C(N)=O)C1c1ccccc1 (stereo not given)	198	108	–
O=C(O)C1=CN(Cc2ccccc2)C=C(C(=O)O)C1c1ccc2ccccc2c1	116	–	–
CCOC(=O)C1=CN(C(=O)c2ccccc2)C=C(C(=O)OCC)C1c1ccc(Cl)cc1	231	191	–
CCOC(=O)C1=CN(C(=O)c2ccccc2)C=C(C(=O)OCC)C1c1ccccc1OC	170	127	–
O=C(O)C1=CN(Cc2ccccc2)C=C(C(=O)O)C1c1cccs1	21	21	–
CCOC(=O)C1=CN(C(=O)c2ccccc2)C=C(C(=O)OCC)C1c1cccc(OC)c1	156	117	–
Oc1ccc(/C=C/c2cc(O)cc(O)c2)cc1	–	–	Activity [4]: Tde; Activity [5]: Active
CCOC(=O)C1=CN(C(=O)c2cccc3ccccc23)C=C(C(=O)OCC)C1c1ccccc1	179	–	–
CCOC(=O)C1=CN(Cc2ccccc2)C=C(C(=O)OCC)C1c1cccs1	246	117	–
CCOC(=O)C1=CN(Cc2ccccc2)C=C(C(=O)O)C1c1ccccc1 (stereo not given)	196	105	–
CCOC(=O)C1=CN(Cc2ccccc2)C=C(C(=O)OCC)C1c1ccccc1	217	164	Activity (HaCaT): Active; inhibition [3]: inactive; Activity [5]: Active
NC(=O)C1=CN(Cc2ccccc2)C=C(C(N)=O)C1c1ccco1	77	62	–
CCOC(=O)C1=CN(C(=O)OCc2ccccc2)C=C(C(=O)OCC)C1c1ccccc1	206	158	–
CC1=C(C(N)=O)C(c2ccccc2)C(C(N)=O)=C(C)N1Cc1ccccc1	110	110	–
CCOC(=O)C1=CN(C(=O)c2cnccn2)C=C(C(=O)OCC)C1c1ccccc1	242	171	–
O=C(O)C1=CN(Cc2ccccc2)C=C(C(=O)O)C1c1ccsc1	56	45	–
NC(=O)C1=CN(Cc2ccccc2)C=C(C(N)=O)C1c1nccs1	231	188	–
NC(=O)C1=CN(Cc2ccccc2)C=C(C(N)=O)C1c1ccc(-c2ccccc2)cc1	96	–	–
CCOC(=O)C1=CN(Cc2ccccc2)C=C(C(=O)OCC)C1c1cc2ccccc2s1	139	39	–
CCOC(=O)C1=C(C)N(Cc2ccccc2)C(C)=C(C(=O)OCC)C1c1ccccc1	114	114	–
O=C(O)C1=CN(Cc2ccccc2)C=C(C(=O)O)C1c1cccc2ccccc12	108	94	–
NC(=O)C1=CN(Cc2ccccc2)C=C(C(=O)O)C1c1ccccc1 (stereo not given)	149	160	–
